Data: ChEMBL document CHEMBL1140385, “Synthesis and antibacterial activity of 3-substituted-6-(3-ethyl-4-methylanilino)uracils” (J Med Chem, 2005)
pKi: −log10 of the molar value. In brackets after ≈: the same amount, converted by molar mass.

Legend:
Enterococcus faecalis = assay: In vitro minimum inhibitory concentration against Enterococcus faecalis upon incubation at 37 degree C for 16 to 24 hr by dissolving in DMSO (1%); format: functional
In short: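 Log-phase E. faecalis was grown in brain-heart infusion broth and seeded at (3-7) × 10^5 CFU/mL. Duplicate 2-fold dilutions ran from 20 to 1.25 µg/mL, final 1% DMSO. After 16-24 h at 37 °C with shaking, OD600 was read.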

Enterococcus faecium [1] = assay: In vitro minimum inhibitory concentration against Vancomycin resistant Enterococci faecium upon incubation at 37 degree C for 16 to 24 hr by dissolving in DMSO (1%); format: functional
In short: (§1)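 Broth microdilution (modified NCCLS M7-A4). Enterococci grown to log phase in brain-heart infusion broth, seeded at (3-7) × 10⁵ CFU/mL. Compounds 2-fold diluted from DMSO stocks, 20 to 1.25 µg/mL, final 1% DMSO, in duplicate. Incubated 37 °C, 16-24 h, with shaking. OD600 read.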

Staphylococcus aureus [2] = assay: In vitro minimum inhibitory concentration against Staphylococcus aureus (Smith) upon incubation at 37 degree C for 16 to 24 hr by dissolving in DMSO (1%); format: functional
Staphylococcus aureus [3] = assay: In vitro minimum inhibitory concentration against Methicillin-resistant Staphylococcus aureus upon incubation at 37 degree C for 16 to 24 hr by dissolving in DMSO (1%); format: functional
In short: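 Broth microdilution (modified NCCLS M7-A4). Staphylococci grown to log phase in Luria broth, seeded at (3-7) × 10⁵ CFU/mL. Compounds 2-fold diluted from DMSO stocks, 20 to 1.25 µg/mL, final 1% DMSO, in duplicate. Incubated 37 °C, 16-24 h, with shaking. OD600 read.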

Staphylococcus aureus [4] = assay: Serum effect on MIC against Staphylococcus aureus (Smith) as ratio of MIC value in presence and absence of 50% fetal calf serum; format: functional
In short: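 Broth microdilution MIC was repeated with 50% fetal calf serum added to the growth medium (LB for S. aureus, brain-heart infusion broth for E. faecalis). The inoculum was (3-7) × 10^5 CFU/mL in 1% DMSO, incubated at 37 °C for 16-24 h, and read by OD600. The serum effect is the MIC with serum relative to the MIC without serum.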

[5] = molecular target: DNA polymerase III PolC-type (Bacillus subtilis (strain 168), UniProt P13267); assay: Inhibitory concentration against Bacillus subtilis DNA polymerase IIIC using [3H]dTMP 250 pM (30 degree C for 10 min)
Sequence of DNA polymerase III PolC-type (P13267 whole entry, the tested form may be a part): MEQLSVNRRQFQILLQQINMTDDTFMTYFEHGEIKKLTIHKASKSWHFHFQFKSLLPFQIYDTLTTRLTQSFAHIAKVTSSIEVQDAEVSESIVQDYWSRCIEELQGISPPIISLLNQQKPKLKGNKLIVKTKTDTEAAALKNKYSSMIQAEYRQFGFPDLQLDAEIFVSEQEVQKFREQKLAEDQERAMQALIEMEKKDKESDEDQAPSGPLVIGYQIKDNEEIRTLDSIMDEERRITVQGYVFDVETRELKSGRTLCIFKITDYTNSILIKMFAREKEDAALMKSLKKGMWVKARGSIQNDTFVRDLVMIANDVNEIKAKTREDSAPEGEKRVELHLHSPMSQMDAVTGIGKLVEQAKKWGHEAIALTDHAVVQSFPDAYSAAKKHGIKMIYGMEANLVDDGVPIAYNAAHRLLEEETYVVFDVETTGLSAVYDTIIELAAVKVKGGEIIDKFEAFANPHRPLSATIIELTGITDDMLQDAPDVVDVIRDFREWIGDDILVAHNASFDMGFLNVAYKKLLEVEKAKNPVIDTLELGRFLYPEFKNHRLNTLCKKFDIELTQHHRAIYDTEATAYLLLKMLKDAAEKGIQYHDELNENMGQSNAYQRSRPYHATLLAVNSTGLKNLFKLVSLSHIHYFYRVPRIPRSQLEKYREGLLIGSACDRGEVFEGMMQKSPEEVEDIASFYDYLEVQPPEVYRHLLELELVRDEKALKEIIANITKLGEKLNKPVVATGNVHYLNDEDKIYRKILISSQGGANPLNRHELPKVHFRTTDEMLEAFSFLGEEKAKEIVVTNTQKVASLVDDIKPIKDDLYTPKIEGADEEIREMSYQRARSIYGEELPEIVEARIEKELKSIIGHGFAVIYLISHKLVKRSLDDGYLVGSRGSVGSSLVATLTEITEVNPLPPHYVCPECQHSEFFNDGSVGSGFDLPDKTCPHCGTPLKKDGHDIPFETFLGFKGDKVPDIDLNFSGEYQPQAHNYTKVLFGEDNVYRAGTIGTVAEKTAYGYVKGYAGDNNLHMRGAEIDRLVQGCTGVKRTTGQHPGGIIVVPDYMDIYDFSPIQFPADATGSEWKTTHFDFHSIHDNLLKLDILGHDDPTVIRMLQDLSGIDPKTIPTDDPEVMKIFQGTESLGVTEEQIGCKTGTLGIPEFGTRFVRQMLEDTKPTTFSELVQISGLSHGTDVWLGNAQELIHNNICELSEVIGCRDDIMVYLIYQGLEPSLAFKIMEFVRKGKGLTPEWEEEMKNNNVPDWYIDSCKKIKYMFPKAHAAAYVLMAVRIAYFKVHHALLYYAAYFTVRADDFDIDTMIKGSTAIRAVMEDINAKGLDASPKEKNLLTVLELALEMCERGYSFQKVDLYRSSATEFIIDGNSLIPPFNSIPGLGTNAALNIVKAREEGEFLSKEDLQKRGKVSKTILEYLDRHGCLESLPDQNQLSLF
In short: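 Homogeneous recombinant B. subtilis pol IIIC, 0.025-0.06 units, acted on activated calf thymus DNA with Mg2+, DTT, glycerol, dATP, dCTP, dTTP and [3H]dTTP, without dGTP. Compounds were serially diluted from DMSO. Reactions ran 10 min at 30 °C, were stopped with TCA-pyrophosphate, and the filter-collected precipitate was scintillation counted. Apparent Ki was read directly from this truncated assay; average standard deviation ±44%.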

Enterococcus faecium [6] = assay: In vitro minimum inhibitory concentration against Enterococcus fecium upon incubation at 37 degree C for 16 to 24 hr by dissolving in DMSO (1%); format: functional; in short: as §1
Staphylococcus aureus [7] = assay: In vitro minimum inhibitory concentration against Staphylococcus aureus upon incubation at 37 degree C for 16 to 24 hr by dissolving in DMSO (1%); format: functional
Bacillus subtilis = assay: In vitro minimum inhibitory concentration against Bacillus subtilis upon incubation at 37 degree C for 16 to 24 h; format: functional

Compound: CCc1cc(Nc2cc(=O)n(CCCCNC(=O)C3CC3)c(=O)[nH]2)ccc1C
- MIC (Enterococcus faecalis): 5 µg/mL (≈ 13 µM)
- MIC (Enterococcus faecium [1]): 5 µg/mL (≈ 13 µM)
- MIC (Staphylococcus aureus [2]): 5 µg/mL (≈ 13 µM)
- MIC (Staphylococcus aureus [3]): 20 µg/mL (≈ 52 µM)
- MIC+/MIC- (Staphylococcus aureus [4]): 14.9

Compound: CCc1cc(Nc2cc(=O)n(CCCOC)c(=O)[nH]2)ccc1C
- MIC (Enterococcus faecalis): 5 µg/mL (≈ 15.8 µM)
- MIC (Enterococcus faecium [1]): 2.5 µg/mL (≈ 7.88 µM)
- MIC (Staphylococcus aureus [2]): 2.5 µg/mL (≈ 7.88 µM)
- pKi [5]: 6.92
- MIC (Staphylococcus aureus [3]): 2.5 µg/mL (≈ 7.88 µM)
- MIC (Enterococcus faecium [6]): 2.5 µg/mL (≈ 7.88 µM)
- MIC (Staphylococcus aureus [7]): 2.5 µg/mL (≈ 7.88 µM)
- MIC (Bacillus subtilis): < 1.25 µg/mL
- MIC+/MIC- (Staphylococcus aureus [4]): 4.9

Compound: CCc1cc(Nc2cc(=O)n(CC#CCO)c(=O)[nH]2)ccc1C
- MIC (Enterococcus faecalis): 10 µg/mL (≈ 31.9 µM)
- MIC (Enterococcus faecium [1]): 10 µg/mL (≈ 31.9 µM)
- MIC (Staphylococcus aureus [3]): 10 µg/mL (≈ 31.9 µM)
- MIC (Enterococcus faecium [6]): 10 µg/mL (≈ 31.9 µM)
- MIC (Staphylococcus aureus [7]): 10 µg/mL (≈ 31.9 µM)

Compound: O=C(O)c1cn(C2CC2)c2cc(N3CCNCC3)c(F)cc2c1=O [CIPROFLOXACIN]
- MIC (Enterococcus faecium [1]): 20 µg/mL (≈ 60.4 µM)
- MIC (Staphylococcus aureus [2]): 0.078 µg/mL (≈ 0.235 µM)
- MIC (Staphylococcus aureus [3]): > 20 µg/mL
- MIC (Enterococcus faecium [6]): 5 µg/mL (≈ 15.1 µM)
- MIC (Staphylococcus aureus [7]): 0.156 µg/mL (≈ 0.471 µM)
- MIC (Bacillus subtilis): 0.078 µg/mL (≈ 0.235 µM)

Compound: CCc1cc(Nc2cc(=O)n(CCCCCCCCCCO)c(=O)[nH]2)ccc1C
- MIC (Enterococcus faecalis): > 20 µg/mL
- MIC (Staphylococcus aureus [2]): > 20 µg/mL
- pKi [5]: 7.29
- MIC (Enterococcus faecium [6]): > 20 µg/mL
- MIC (Staphylococcus aureus [7]): > 20 µg/mL
- MIC (Bacillus subtilis): < 1.25 µg/mL

Compound: CCOC(=O)CCCCn1c(=O)cc(Nc2ccc(C)c(CC)c2)[nH]c1=O
- MIC (Enterococcus faecalis): 5 µg/mL (≈ 13.4 µM)
- MIC (Enterococcus faecium [1]): 2.5 µg/mL (≈ 6.69 µM)
- MIC (Staphylococcus aureus [3]): > 20 µg/mL
- MIC (Enterococcus faecium [6]): < 1.25 µg/mL
- MIC+/MIC- (Staphylococcus aureus [4]): >12.2

Compound: CCc1cc(Nc2cc(=O)n(CCCC(C)=O)c(=O)[nH]2)ccc1C
- MIC (Enterococcus faecalis): 5 µg/mL (≈ 15.2 µM)
- MIC (Enterococcus faecium [1]): 2.5 µg/mL (≈ 7.59 µM)
- MIC (Staphylococcus aureus [2]): 2.5 µg/mL (≈ 7.59 µM)
- MIC (Staphylococcus aureus [3]): 5 µg/mL (≈ 15.2 µM)
- MIC (Enterococcus faecium [6]): 5 µg/mL (≈ 15.2 µM)

Compound: CCc1cc(Nc2cc(=O)n(CCOC(C)=O)c(=O)[nH]2)ccc1C
- MIC (Enterococcus faecalis): 5 µg/mL (≈ 15.1 µM)
- MIC (Enterococcus faecium [1]): 5 µg/mL (≈ 15.1 µM)
- MIC (Staphylococcus aureus [2]): 3.75 µg/mL (≈ 11.3 µM)
- pKi [5]: 6.92
- MIC (Staphylococcus aureus [3]): 5 µg/mL (≈ 15.1 µM)
- MIC (Enterococcus faecium [6]): 5 µg/mL (≈ 15.1 µM)
- MIC (Staphylococcus aureus [7]): 5 µg/mL (≈ 15.1 µM)
- MIC (Bacillus subtilis): 1.25 µg/mL (≈ 3.77 µM)

Compound: CCc1cc(Nc2cc(=O)n(CCCCCN3CCc4c([nH]c5ccc(OC)cc45)C3)c(=O)[nH]2)ccc1C
- MIC (Enterococcus faecalis): > 20 µg/mL
- MIC (Enterococcus faecium [1]): 5 µg/mL (≈ 9.7 µM)
- MIC (Staphylococcus aureus [2]): 10 µg/mL (≈ 19.4 µM)
- MIC (Staphylococcus aureus [3]): 10 µg/mL (≈ 19.4 µM)
- MIC (Enterococcus faecium [6]): 20 µg/mL (≈ 38.8 µM)

Compound: CCc1cc(Nc2cc(=O)n(CCCCOC)c(=O)[nH]2)ccc1C
- MIC (Enterococcus faecalis): 5 µg/mL (≈ 15.1 µM)
- MIC (Enterococcus faecium [1]): 2.5 µg/mL (≈ 7.54 µM)
- MIC (Staphylococcus aureus [2]): 5 µg/mL (≈ 15.1 µM)
- MIC (Staphylococcus aureus [3]): 5 µg/mL (≈ 15.1 µM)
- MIC (Enterococcus faecium [6]): 2.5 µg/mL (≈ 7.54 µM)
- MIC (Staphylococcus aureus [7]): 5 µg/mL (≈ 15.1 µM)
- MIC (Bacillus subtilis): < 1.25 µg/mL
- MIC+/MIC- (Staphylococcus aureus [4]): 7.4

Compound: CCc1cc(Nc2cc(=O)n(CCCOC(C)=O)c(=O)[nH]2)ccc1C
- MIC (Enterococcus faecalis): 5 µg/mL (≈ 14.5 µM)
- MIC (Enterococcus faecium [1]): 3.75 µg/mL (≈ 10.9 µM)
- MIC (Staphylococcus aureus [2]): 2.5 µg/mL (≈ 7.24 µM)
- pKi [5]: 6.92
- MIC (Staphylococcus aureus [3]): 5 µg/mL (≈ 14.5 µM)
- MIC (Enterococcus faecium [6]): 5 µg/mL (≈ 14.5 µM)
- MIC (Staphylococcus aureus [7]): 3.75 µg/mL (≈ 10.9 µM)
- MIC (Bacillus subtilis): 0.625 µg/mL (≈ 1.81 µM)

Compound: CCc1cc(Nc2cc(=O)n(C/C=C/CO)c(=O)[nH]2)ccc1C
- MIC (Enterococcus faecalis): 5 µg/mL (≈ 15.9 µM)
- MIC (Enterococcus faecium [1]): 2.5 µg/mL (≈ 7.93 µM)
- MIC (Staphylococcus aureus [2]): 5 µg/mL (≈ 15.9 µM)
- MIC (Staphylococcus aureus [3]): 5 µg/mL (≈ 15.9 µM)
- MIC (Enterococcus faecium [6]): 2.5 µg/mL (≈ 7.93 µM)
- MIC (Staphylococcus aureus [7]): 10 µg/mL (≈ 31.7 µM)
- MIC (Bacillus subtilis): 1.25 µg/mL (≈ 3.96 µM)
- MIC+/MIC- (Staphylococcus aureus [4]): 4.8

Compound: CCc1cc(Nc2cc(=O)n(CCCCCN)c(=O)[nH]2)ccc1C.Cl
- MIC (Enterococcus faecalis): > 20 µg/mL
- MIC (Enterococcus faecium [1]): > 20 µg/mL
- MIC (Staphylococcus aureus [2]): 10 µg/mL
- pKi [5]: 6.73
- MIC (Staphylococcus aureus [3]): 10 µg/mL
- MIC (Enterococcus faecium [6]): 20 µg/mL
- MIC (Staphylococcus aureus [7]): 5 µg/mL
- MIC (Bacillus subtilis): < 1.25 µg/mL

Compound: CCc1cc(Nc2cc(=O)n(CCCCOC(=O)N3CCOCC3)c(=O)[nH]2)ccc1C
- MIC (Enterococcus faecalis): 5 µg/mL (≈ 11.6 µM)
- MIC (Enterococcus faecium [1]): 5 µg/mL (≈ 11.6 µM)
- MIC (Staphylococcus aureus [2]): 5 µg/mL (≈ 11.6 µM)
- MIC (Staphylococcus aureus [3]): 10 µg/mL (≈ 23.2 µM)
- MIC (Enterococcus faecium [6]): 5 µg/mL (≈ 11.6 µM)

Compound: CCc1cc(Nc2cc(=O)n(CCCCOC(C)=O)c(=O)[nH]2)ccc1C
- MIC (Enterococcus faecalis): 5 µg/mL (≈ 13.9 µM)
- MIC (Enterococcus faecium [1]): 5 µg/mL (≈ 13.9 µM)
- MIC (Staphylococcus aureus [3]): 5 µg/mL (≈ 13.9 µM)
- MIC (Enterococcus faecium [6]): 5 µg/mL (≈ 13.9 µM)

Compound: CCOC(=O)CCCn1c(=O)cc(Nc2ccc(C)c(CC)c2)[nH]c1=O
- MIC (Enterococcus faecalis): 5 µg/mL (≈ 13.9 µM)
- MIC (Enterococcus faecium [1]): 5 µg/mL (≈ 13.9 µM)
- MIC (Staphylococcus aureus [3]): 5 µg/mL (≈ 13.9 µM)
- MIC+/MIC- (Staphylococcus aureus [4]): 10
